In the library only some 1.4% were active in any assay of this set; here they are far more common.
HTR5A ag ctr – counter-screen for OPRM1-OPRD1 agonists: human HTR5A agonism. activation, % at 9.3 µM. AID 504692. HTR5A agonist assay, luminescence, cell-based. P47898. actives 0.61% (n = 340,000); in the data active means activation mostly above about 9.5%, no sharp cut-off; inactive means mostly below about 7.6%;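 further: 0% = cells with vehicle only and 100% = reference agonist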
HTR5A inv ctr – counter-screen for OPRM1-OPRD1 inverse agonists: human HTR5A inverse agonism | actives 0.083% (n = 340,000) | AID 504634 | inhibition, % at 9.3 µM | HTR5A cell line, luminescence | P47898; in the data active means inhibition mostly above about 23%, no sharp cut-off; inactive means mostly below about 18%;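 further: 0% = cells with DMSO and 100% = no-cell wells with DMSO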
Hep lipid drop – modulators of hepatic lipid droplet formation; AML12 mouse hepatocytes, oleate lipid droplets, BODIPY imaging; inhibition, % at 6.5 µM; actives 0.4% (n = 240,000);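 active means lipid droplet intensity inhibited by at least 50%, with more than 500 cells counted; inconclusive means wells with under 300 cells, treated as cytotoxic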
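Test system: AML12 hepatocytes (mouse); reagent: oleate loading, 100 µM; dosing: one dose, 6.5 µM compound; incubation: overnight exposure; signal: fluorescence imaging, 20x objective, two fields per well; read-out basis: % inhibition of corrected integrated BODIPY droplet signal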
MOR-DOR inv ag – inverse agonists of human mu-delta opioid receptor heterodimerization | AID 504357 | actives 0.21% (n = 340,000) | inhibition, % at 9.3 µM | cell-based MOR-DOR heterodimer luminescence, inverse agonism; in the data active means inhibition above about 22%, passing the limit was not always enough;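 further: 0% = cells with DMSO and 100% = wells without cells with DMSO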
MOR-DOR ag – OPRM1-OPRD1 heterodimerization agonism; cells, luminescence; actives 0.3% (n = 340,000); P35372+P41143; activation, % at 9.3 µM; in the data active means activation above about 18%;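 further: 0% = vehicle-treated cells and 100% = reference agonist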
The depositor's hits bear a star; ? = inconclusive; / = no result shown.

SMILES	HTR5A ag ctr	HTR5A inv ctr	Hep lipid drop	MOR-DOR inv ag	MOR-DOR ag
O=C(c1cc(S(=O)(=O)N2CCCCC2)ccc1Cl)N1CCOCC1	-2.4	-9.9	-4.5	-0.8	0.1
CCOc1ccc(CCNC(=O)Cn2ccc3ccccc3c2=O)cc1OCC	-3.5	8.6	50.0*	0.6	-0.1
COc1ccc(S(=O)(=O)N2CCOCC2)cc1NC(=O)CSc1ncccn1	10.8*	-44.3	/	7.7	-1.5
CC(=O)c1cnc2n(c1=O)CCS2	-2.0	5.5	/	7.0	-1.3
O=c1n(-c2ccccc2)c(=O)n2n1CCC2	10.4*	10.4	/	12.5	-2.2
COc1ccc2cc3cc(C(=O)NCC4COc5ccccc5O4)oc3nc2c1 (stereo not given)	13.5*	-47.6	/	-36.6	6.7
Cc1cc(OC(=O)c2ccccc2Br)c([N+](=O)[O-])c(=O)[nH]1	2.1	-5.9	16.1	3.6	-0.7
CCOC(=O)N1CCN(C(=O)CN(c2ccccc2OC)S(=O)(=O)c2ccc(OC)cc2)CC1	-3.2	-6.2	0.2	-10.3	2.0
COCCN(C(=O)COC(=O)c1cccnc1SC)c1c(N)n(Cc2ccccc2)c(=O)[nH]c1=O	8.7	-21.7	/	1.0	-0.2
CCOC(=O)CNC(=O)CSc1nc(Cc2cccs2)nc2ccccc12	3.5	-9.2	/	-9.1	1.4
O=C(NNC(=O)c1cccc2ccccc12)c1ccc(-c2ccccc2)cc1	12.7*	-52.1	-3.1	-33.4	6.1
CCOc1ccc(NC(=O)c2ccc(NC(=S)NC3CCCCC3)cc2)cc1	9.9*	-27.4	-6.9	-55.5	11.4
CCOCCCn1c(SCC(=O)Nc2ccc(OC)cc2)nc2ccccc2c1=O	3.7	-24.9	31.1	9.6	-1.9
CN1C(c2ccccc2)=NO[C@]1(C)c1ccccc1	-2.0	-32.9	/	13.2	-2.7
Cc1ccccc1CNC(=O)C(=O)NCC1CCCN1S(=O)(=O)c1cccs1 (stereo not given)	1.5	3.7	/	11.8	-1.9
O=C(O)C1SCCN1S(=O)(=O)c1ccc(N=NN2CCOCC2)cc1 (stereo not given)	3.0	-8.1	-13.4	2.8	-0.5
COc1ccccc1C(=O)OCC(=O)NC(C)CCc1ccccc1 (stereo not given)	12.9*	-45.5	-7.5	19.4	-4.3
CCCCCCN(C(=O)CCl)c1ccccc1	64.1*	-7.2	-9.0	-270.9	52.9*
COc1cc(N2CCC(O)CC2)ccc1Nc1nnc(Cl)c(Nc2ccccc2S(C)(=O)=O)n1	-8.8	25.9*	/	6.3	-1.1
CCOc1ccc(CCNC(=O)c2ccc(F)c(S(=O)(=O)N3CCOCC3)c2)cc1OCC	11.2*	9.1	25.0	6.3	-1.2
CCN(Cc1ccccc1)S(=O)(=O)c1ccc(C(=O)N(CCCN(C)C)c2nc3cc4c(cc3s2)OCCO4)cc1	-5.2	13.5	/	-18.5	2.7
CC(=O)N(C)c1ccc(NC(=S)Nc2cccc3ccccc23)cc1	14.2*	-24.0	2.0	-36.0	7.0
Cc1ccc(S(=O)(=O)N2CCN(C(=O)c3ccco3)CC2)c(C)c1	10.2*	-39.6	6.1	14.3	-3.0
CCn1nc(C)c(CN2CCC(C(=O)Nc3cccc(-c4cccc(F)c4)c3)CC2)c1C	8.7*	-32.6	-1.0	-2.8	0.6
COc1ccc(NC(=O)CSc2nc3ccccc3nc2N2CCCC2)cc1	0.9	-2.9	50.0*	-4.8	0.8
SMILES	HTR5A ag ctr	HTR5A inv ctr	Hep lipid drop	MOR-DOR inv ag	MOR-DOR ag
CSCC(C)N1CCC(CCC(=O)NC2CC2)CC1 (stereo not given)	11.9*	8.6	7.8	20.1	-3.9
COc1cc2nc(N(CCCN(C)C)C(=O)c3ccc(S(=O)(=O)N(C)C4CCCCC4)cc3)sc2cc1OC	-1.0	2.5	/	3.0	-0.4
CCc1nnc(NS(=O)(=O)c2ccc(Nc3ccc([N+](=O)[O-])c4nonc34)cc2)s1	-11.2	30.9*	-0.8	36.1*	-6.5
CCOC(=O)c1ccc(Nc2nc(C)nc3c2nnn3Cc2ccccc2)cc1	8.5*	-28.9	-37.0	-25.1	5.2
COc1ccc2c(c1)-c1c(ssc1=S)C(C)(C)N2C(=O)CSC1=NCCS1	-4.3	-4.1	-5.0	9.5	-1.5
CC(C)(C)c1ccc(/C=C/C(=O)Nc2ccncc2)cc1	13.2*	-24.8	2.4	-49.0	9.5
COc1ccc(CNC(=O)C(c2ccncc2)N(C(=O)Cc2cccs2)c2ccccc2)cc1 (stereo not given)	0.1	-21.0	-2.5	4.6	-1.0
O=C(COC(=O)c1ccc(O)cc1O)NC(=O)NCc1ccccc1	0.2	21.0	/	15.3	-4.1
O=C1c2[nH]nc(-c3ccccc3O)c2C(c2cccc(Cl)c2)N1Cc1ccco1 (stereo not given)	14.1*	-37.3	-0.6	-65.1	14.3
O=c1oc2ccccc2nc1/C=C(\O)c1ccccc1	/	/	8.0	/	/
CC(C)(C)c1ccc(NC(=O)c2ccsc2)cc1	/	/	-43.1	/	/
COc1cc2ncnc(Nc3cccc(Cl)c3)c2cc1OC	/	/	65.0*	/	/
O=C(COC(=O)/C=C/c1cccs1)Nc1cccc(S(=O)(=O)N2CCCC2)c1	0.0	0.0	13.2	10.8	-1.9
O=C(CNC(=O)c1ccco1)NCC(=O)OCC(=O)c1ccc(Cl)c([N+](=O)[O-])c1	-10.2	43.1*	11.7	94.2*	-18.2
COc1ccccc1NC(=O)Cc1nnc(SCC(=O)NC2CCCCC2)n1C	-3.7	8.0	0.5	14.1	-2.3
CCN1CCN(C(CNS(=O)(=O)c2ccc(Br)cc2)c2cccnc2)CC1 (stereo not given)	12.5*	8.0	-14.5	13.9	-2.6
CCOc1ccc(C(=O)NCC(=O)Nc2ccc3c(c2)OCO3)cc1OCC	-0.6	1.5	/	1.3	-0.2
Cc1ccc(-c2noc(CCC(=O)NCc3ccccc3CN3CCOCC3)n2)cc1	13.9*	15.4	/	-7.8	2.0
CC(C)(C)/C(O)=C(/C#N)c1nc2ccccc2[nH]1	-2.8	6.7	-2.2	-1.4	0.3
CCOc1ccc(C(=O)COC(=O)CNC(=O)C2CCCCC2)cc1	2.7	-6.9	/	3.6	-0.9
Cc1ccc(S(N)(=O)=O)cc1NC(=O)C(c1ccccc1)c1ccccc1	-0.4	1.6	-6.4	2.6	-0.5
CCCNC(=O)Cn1c(=O)oc2cc(S(=O)(=O)N3CC(C)CC(C)C3)ccc21 (stereo not given)	11.1*	-41.4	5.9	8.3	-1.7
CCCCNC(=S)N(CCCN(C)C)Cc1cc2cc3c(cc2[nH]c1=O)OCO3	-1.4	5.1	16.6	8.4	-1.7
O=C(Cc1cccc(NC(=O)C2CCN(S(=O)(=O)c3cccc([N+](=O)[O-])c3)CC2)c1)Nc1cccc(C(=O)N2CCCCC2)c1	-0.4	1.3	/	-6.2	1.3
C[C@]1(CO)CCC[C@@]2(C)C1CC[C@@H](CO)[C@@H]2CCc1ccoc1 (stereo not given in full)	9.8*	-37.8	-2.9	-0.9	0.2
O=C(COc1ccc2ccc(=O)oc2c1)NCCCN1CCCC1=O	12.6*	-8.2	-12.1	2.9	-0.6
CC(=O)Oc1ccc(/C(C)=N/N2CCN(Cc3ccc(C)cc3)CC2)cc1	9.8*	-36.2	4.4	7.0	-1.5

Assay outcomes as filed in PubChem.
